Source: PubChem BioAssay
PolyA inhibitor: polyadenylation inhibitors in yeast reporter cells, primary screen, luminescence, S. cerevisiae; S. cerevisiae SKY197-pL101 polyadenylation reporter, beta-gal luminescence; efflux-impaired pdr1/pdr3 knockout yeast; score 100 = 6 SD above DMSO; activity score, % at 12 µM; 0.02% of 300,000 active; AID 1875, 2009;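 active = lowest replicate activity score at least 50, where 100 means six control SD above control mean; inconclusive = lowest score under 50 but half or more replicates reach 50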;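 also: yeast exposed to compound for 9 h at 30 °C; higher score means more reporter readthrough which indicates perturbed polyadenylation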
Efflux pump inh: inhibitors of Candida efflux pumps in yeast, primary screen, S. cerevisiae, Nile Red, multiplex | AID 485275, 2010 | S. cerevisiae Candida pump triplex | 0.44% of 330,000 active | inhibition, % at 10 µM;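 active = plate passing quality check with inhibition over a set limit, or well fluorescence over plate mean plus 4 SD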;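 also: Nile Red retained in pooled yeast measured as flow cytometry median fluorescence; 0% = buffer negative control and 100% = Enniatin B positive control; higher means more Nile Red kept so more efflux inhibition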
T cruzi repl: inhibitors of intracellular T. cruzi growth, primary screen, luminescence, NIH3T3 host cells | T. cruzi beta-gal in NIH3T3, 90 h | inhibition, % (concentration not given with the values) | 1.4% of 300,000 active;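 active = mean inhibition across valid replicates above about 55%, limit read from the data; inconclusive = mean below that limit but half or more replicates reach it; inactive = mean below it, under half of replicates reach it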;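 also: signal also drops with host cell toxicity which is not excluded here; 0% = plate median of DMSO wells and 100% = zero luminescence signal; higher percent means less beta-gal luminescence so fewer parasites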
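System: Mouse NIH/3T3 fibroblasts infected with β-gal-expressing T. cruzi Tulahuen C4 | Quantity: NIH/3T3 cells, 5,000 per well | Reagent: 5000 reporter trypomastigotes per well | Dosing: Compound pinned at 50 nL/well, DMSO | Schedule: 3 h host attachment, then at least 90 h co-culture | Detection: GalScreen luminescence, 60 min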
AI-2 QS mod: Vibrio harveyi AI-2 quorum sensing modulators, primary screen, JMH597 strain, luminescence/OD600 ratio; Vibrio harveyi JMH597 AI-2 luminescence/OD600 ratio, 9 h; stronger effect = lower value; strain lacks LuxN and CqsS sensors; 0 = neutral-control median; activity change, % at 7.5 µM; 0.4% of 300,000 active; AID 2094, 2009; in the data active = activity change below about -75%, passing the limit was not always enough; inconclusive = no clear call, values can overlap the other calls;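 also: luminescence divided by OD600 gain over 9 h not by final OD600 alone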
HDAC3 inh: HDAC3 deacetylase inhibitors, primary screen, biochemical, fluorescence, cell-free homogeneous; Histone deacetylase 3 (Homo sapiens), O15379; recombinant HDAC3, fluorogenic peptide/trypsin coupled; inhibition, % at 8.3 µM; 0.15% of 320,000 active; AID 2718, 2010; in the data active = inhibition above about 26%, passing the limit was not always enough; inconclusive = no clear call, values can overlap the other calls
Target sequence (O15379 whole entry, looked up): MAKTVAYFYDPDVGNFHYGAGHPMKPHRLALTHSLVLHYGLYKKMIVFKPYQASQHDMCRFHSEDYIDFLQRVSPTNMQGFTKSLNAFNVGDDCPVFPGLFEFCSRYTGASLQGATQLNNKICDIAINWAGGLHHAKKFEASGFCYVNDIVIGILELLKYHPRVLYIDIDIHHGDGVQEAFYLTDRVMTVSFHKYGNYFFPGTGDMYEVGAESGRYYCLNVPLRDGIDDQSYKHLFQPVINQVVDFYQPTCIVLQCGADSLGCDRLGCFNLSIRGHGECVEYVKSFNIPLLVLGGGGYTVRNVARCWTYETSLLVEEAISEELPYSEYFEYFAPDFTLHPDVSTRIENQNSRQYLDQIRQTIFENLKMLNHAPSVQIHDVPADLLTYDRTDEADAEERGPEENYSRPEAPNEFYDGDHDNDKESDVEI
Starred values were filed as active, the others as inactive; ? = inconclusive; / = no result shown. Shown are actives, neighbours in structure and some others; about 2.2% of the full set was active somewhere.

SMILES | PolyA inhibitor | Efflux pump inh | T cruzi repl | AI-2 QS mod | HDAC3 inh
Cc1nc2sccn2c(=O)c1S(=O)(=O)NCC1CCN(Cc2ccccc2Cl)CC1 | 10 | 0 | 11 | 5 | 7
O=C(COc1ccccc1)NC(=S)Nc1cccc([N+](=O)[O-])c1 | -12 | 0 | -18 | 24 | -1
CCCN(Cc1nnc(-c2ccccc2Cl)o1)C(=O)c1cc([N+](=O)[O-])cc([N+](=O)[O-])c1 | -21 | 0 | 68* | 15 | 0
COc1cc(N=c2ssnc2Cl)cc(OC)c1OC | -7 | 0 | -10 | 36 | 36*
S=c1[nH]c2ccc(Cl)cc2[nH]1 | -5 | 0 | -4 | 11 | 6
CCNNC(=O)C(O)(Cc1ccccc1)Cc1ccccc1 | 9 | 0 | -9 | 14 | 0
COc1ccccc1N1CCN(S(=O)(=O)/C=C/c2ccccc2)CC1 | 0 | 0 | -10 | 30 | 4
COc1ccc2c(C)cc(SCC(=O)c3ccc4c(c3)OCO4)nc2c1 | -14 | 0 | 59* | 3 | -1
O=C(c1cc(COc2cccc3cnccc23)on1)N1CCC(c2ccccc2Cl)C1 (configuration not stated) | -14 | 0 | 63* | 11 | -7
Oc1ccc(N=Nc2ccccc2C(F)(F)F)c2cccnc12 | 17 | 0 | 55* | 81 | -2
CCOC(=O)c1c(NC(=O)N/N=C/c2ccccc2OCC)sc(C(C)=O)c1C | 6 | / | 68* | 17 | /
O=C(Nc1ccncc1)Nc1ccc(Cl)cc1Cl | 5 | 0 | 55* | 18 | 0
CCCCc1ccc(N/C(N)=N/c2nc(C)cc(C)n2)cc1 | 15 | 0 | 75* | 14 | 2
COc1ccc(-n2c(Cc3cccs3)nnc2SCC(=O)Nc2ccc3c(c2)OCCO3)cc1 | 6 | 0 | 10 | 9 | -8
Cc1ccc(C(C)(C)C)c(OCCCn2ccnc2)c1 | -16 | 0 | 34 | 38 | 3
CCC(C)Sc1cccc(-c2nc3ccc(C)cn3c2NC2CCCCC2)c1 (configuration not stated) | -7 | 0 | 20 | 12 | 2
CC(C)C1C(c2ccccc2)NC(c2ccccc2)CC1(O)c1ccc(F)cc1 (configuration not stated) | 5 | 0 | 17 | 6 | 6
Cc1[nH]c2ccccc2c1CCN(Cc1cccnc1)C(=S)Nc1ccc(F)cc1 | 12 | 0 | 41 | 5 | 1
CCOc1ccc(NC(=O)CCC(=O)N/N=C2\CCCc3ccccc32)cc1 | / | 0 | / | 31 | 2
CCOC(=O)C1CCN(C(=O)CNC(=O)Cn2c(C)cc3ccccc3c2=O)CC1 | 10 | 0 | -1 | 1 | 4
CCOC(=O)C1=C(C)NC(C)=C(C(=O)OCC)C1C(=O)OCC(=O)NCc1ccccc1OC | / | 0 | / | / | 4
Cc1ccccc1OCC(=O)N/N=C/c1ccc([N+](=O)[O-])o1 | -10 | 0 | 61* | -13 | 3
Cc1ccc(S(=O)(=O)NCCN=Cc2ccc(N(C)C)cc2)cc1 | -7 | 0 | -11 | 5 | -6
CSc1nc2cc3c(cc2n1C(=O)c1ccc(C)cc1)OCCO3 | -37 | 0 | 17 | / | 1
CC(C)(C)OC(=O)NCCc1nnc(S(=O)(=O)Cc2ccc(Cl)cc2Cl)o1 | 4 | 0 | -13 | -89* | 0
SMILES | PolyA inhibitor | Efflux pump inh | T cruzi repl | AI-2 QS mod | HDAC3 inh
O=C(NC1CCS(=O)(=O)C1)c1cccc(Cl)c1 (configuration not stated) | 0 | 0 | -6 | 10 | -3
COc1cccc2sc(=NC(=O)CS(=O)(=O)c3ccc(F)cc3)n(C)c12 | -7 | 1 | 55* | 4 | 0
COc1ccccc1NC(=O)c1ccc([N+](=O)[O-])o1 | -4 | 0 | 26 | -87* | -2
COc1ccccc1/C=C/CN1CCCC(CCC(=O)NCc2ccccc2F)C1 (configuration not stated) | -8 | 0 | 76* | 19 | 19
N#CCCn1cc(/C=N/NC(N)=S)c(-c2ccc(-c3ccccc3)cc2)n1 | -2 | 0 | 63* | 17 | 0
COc1cc(NC(=O)CSc2nnnn2C2CCCC2)cc(OC)c1 | 0 | 0 | 0 | 4 | 3
